Experimental data taken from ChEMBL document CHEMBL3046951, “Volatile constituents from the leaves of Callicarpa japonica Thunb. and their antibacterial activities” (2004).

Assays:
Listeria monocytogenes [1] = experiment: Antimicrobial activity against Listeria monocytogenes ATCC 19111 assessed as growth inhibition rate at 16.8 mg/l after 72 hr by spectrophotometry; type: functional; details: ATCC 19111, 72 h, read-out: GI
How it was run: (§1)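 L. monocytogenes was grown at 30 °C in tryptic soy broth, subcultured for 18 h, and exposed to pure volatile compounds (>95% purity). Growth was followed by Bioscreen C optical density every 24 h for 72 h against a 10% Tween 80 control.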

Staphylococcus aureus [2] = experiment: Antimicrobial activity against Staphylococcus aureus ATCC 25923 assessed as growth inhibition rate at 16.8 mg/l after 72 hr by spectrophotometry; type: functional; details: ATCC 25923, 72 h, read-out: GI
Vibrio parahaemolyticus [3] = experiment: Antimicrobial activity against Vibrio parahaemolyticus ATCC 33844 assessed as growth inhibition rate at 16.8 mg/l after 72 hr by spectrophotometry; type: functional; details: ATCC 33844, 72 h, read-out: GI
Escherichia coli [4] = experiment: Antimicrobial activity against Escherichia coli O157:H7 ATCC 43894 assessed as growth inhibition rate at 16.8 mg/l after 72 hr by spectrophotometry; type: functional; details: O157:H7 ATCC 43894, 72 h, read-out: GI
Salmonella typhimurium [5] = experiment: Antimicrobial activity against Salmonella enterica subsp. enterica serovar Typhimurium ATCC 14028 assessed as growth inhibition rate at 16.8 mg/l after 72 hr by spectrophotometry; type: functional; details: ATCC 14028, 72 h, read-out: GI
How it was run: (§2)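 Salmonella Typhimurium ATCC 14028 grown in nutrient broth at 30 °C, precultured 24 h, then subcultured 1:100 for 18 h before testing. Single volatile compounds (>95% pure) were added. OD was read every 24 h over 72 h in a Bioscreen C, with 10% Tween 80 as the comparison control.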

Bacillus cereus [6] = experiment: Antimicrobial activity against Bacillus cereus ATCC 11778 assessed as growth inhibition rate at 16.8 mg/l after 72 hr by spectrophotometry; type: functional; details: ATCC 11778, 72 h, read-out: GI
How it was run: (§3)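 Pure volatile compounds (purity >95%; one at 90%) were tested against B. cereus ATCC 11778. The strain was grown at 30 °C in nutrient broth for 24 h, then subcultured for 18 h. Optical density was read in a Bioscreen C every 24 h for 72 h, with 10% Tween 80 as the control.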

Listeria monocytogenes [7] = experiment: Antimicrobial activity against Listeria monocytogenes ATCC 19111 assessed as growth inhibition rate at 2.36 mg/l after 72 hr by spectrophotometry; type: functional; details: ATCC 19111, 72 h, read-out: GI; how it was run: as §1
Staphylococcus aureus [8] = experiment: Antimicrobial activity against Staphylococcus aureus ATCC 25923 assessed as growth inhibition rate at 2.36 mg/l after 72 hr by spectrophotometry; type: functional; details: ATCC 25923, 72 h, read-out: GI
Vibrio parahaemolyticus [9] = experiment: Antimicrobial activity against Vibrio parahaemolyticus ATCC 33844 assessed as growth inhibition rate at 2.36 mg/l after 72 hr by spectrophotometry; type: functional; details: ATCC 33844, 72 h, read-out: GI
Escherichia coli [10] = experiment: Antimicrobial activity against Escherichia coli O157:H7 ATCC 43894 assessed as growth inhibition rate at 2.36 mg/l after 72 hr by spectrophotometry; type: functional; details: O157:H7 ATCC 43894, 72 h, read-out: GI
Bacillus cereus [11] = experiment: Antimicrobial activity against Bacillus cereus ATCC 11778 assessed as growth inhibition rate at 2.36 mg/l after 72 hr by spectrophotometry; type: functional; details: ATCC 11778, 72 h, read-out: GI; how it was run: as §3
Salmonella typhimurium [12] = experiment: Antimicrobial activity against Salmonella enterica subsp. enterica serovar Typhimurium ATCC 14028 assessed as growth inhibition rate at 2.36 mg/l after 72 hr by spectrophotometry; type: functional; details: ATCC 14028, 72 h, read-out: GI; how it was run: as §2
Listeria monocytogenes [13] = experiment: Antimicrobial activity against Listeria monocytogenes ATCC 19111 assessed as growth inhibition rate at 1.84 mg/l after 72 hr by spectrophotometry; type: functional; details: ATCC 19111, 72 h, read-out: GI; how it was run: as §1
Vibrio parahaemolyticus [14] = experiment: Antimicrobial activity against Vibrio parahaemolyticus ATCC 33844 assessed as growth inhibition rate at 1.84 mg/l after 72 hr by spectrophotometry; type: functional; details: ATCC 33844, 72 h, read-out: GI
Escherichia coli [15] = experiment: Antimicrobial activity against Escherichia coli O157:H7 ATCC 43894 assessed as growth inhibition rate at 1.84 mg/l after 72 hr by spectrophotometry; type: functional; details: O157:H7 ATCC 43894, 72 h, read-out: GI
Salmonella typhimurium [16] = experiment: Antimicrobial activity against Salmonella enterica subsp. enterica serovar Typhimurium ATCC 14028 assessed as growth inhibition rate at 1.84 mg/l after 72 hr by spectrophotometry; type: functional; details: ATCC 14028, 72 h, read-out: GI; how it was run: as §2
Bacillus cereus [17] = experiment: Antimicrobial activity against Bacillus cereus ATCC 11778 assessed as growth inhibition rate at 1.84 mg/l after 72 hr by spectrophotometry; type: functional; details: ATCC 11778, 72 h, read-out: GI; how it was run: as §3
Staphylococcus aureus [18] = experiment: Antimicrobial activity against Staphylococcus aureus ATCC 25923 assessed as growth inhibition rate at 1.84 mg/l after 72 hr by spectrophotometry; type: functional; details: ATCC 25923, 72 h, read-out: GI
Listeria monocytogenes [19] = experiment: microbe, parasite or virus in culture; details: ATCC 19111, 72 h, read-out: GI
Staphylococcus aureus [20] = experiment: microbe, parasite or virus in culture; details: ATCC 25923, 72 h, read-out: GI
Vibrio parahaemolyticus [21] = experiment: microbe, parasite or virus in culture; details: ATCC 33844, 72 h, read-out: GI
Escherichia coli [22] = experiment: microbe, parasite or virus in culture; details: O157:H7 ATCC 43894, 72 h, read-out: GI
Salmonella typhimurium [23] = experiment: microbe, parasite or virus in culture; details: Salmonella enterica, ATCC 14028, 72 h, read-out: GI
Bacillus cereus [24] = experiment: microbe, parasite or virus in culture; details: ATCC 11778, 72 h, read-out: GI
Listeria monocytogenes [25] = experiment: Antimicrobial activity against Listeria monocytogenes ATCC 19111 assessed as growth inhibition rate at 1.96 mg/l after 72 hr by spectrophotometry; type: functional; details: ATCC 19111, 72 h, read-out: GI
How it was run: (§4)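 Authentic volatiles (>95% purity; 2,4-heptadienal 90%) tested against 18 h subcultures. Growth media: E. coli O157:H7 and S. aureus in tryptic soy broth at 37 °C; L. monocytogenes in tryptic soy broth at 30 °C; V. parahaemolyticus in tryptic soy broth + 3% NaCl at 37 °C; S. typhimurium in nutrient broth at 30 °C. Bioscreen C OD every 24 h for 72 h versus 10% Tween 80 control.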

Staphylococcus aureus [26] = experiment: Antimicrobial activity against Staphylococcus aureus ATCC 25923 assessed as growth inhibition rate at 1.96 mg/l after 72 hr by spectrophotometry; type: functional; details: ATCC 25923, 72 h, read-out: GI; how it was run: as §4
Vibrio parahaemolyticus [27] = experiment: Antimicrobial activity against Vibrio parahaemolyticus ATCC 33844 assessed as growth inhibition rate at 1.96 mg/l after 72 hr by spectrophotometry; type: functional; details: ATCC 33844, 72 h, read-out: GI; how it was run: as §4
Escherichia coli [28] = experiment: Antimicrobial activity against Escherichia coli O157:H7 ATCC 43894 assessed as growth inhibition rate at 1.96 mg/l after 72 hr by spectrophotometry; type: functional; details: O157:H7 ATCC 43894, 72 h, read-out: GI
Bacillus cereus [29] = experiment: Antimicrobial activity against Bacillus cereus ATCC 11778 assessed as growth inhibition rate at 1.96 mg/l after 72 hr by spectrophotometry; type: functional; details: ATCC 11778, 72 h, read-out: GI
How it was run: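 Pure volatile compounds (>95% purity; 2,4-heptadienal 90%) identified in the leaf extract were tested against B. cereus ATCC 11778 in nutrient broth at 30 °C. The inoculum was grown 24 h, then subcultured (0.1 mL into 9.9 mL) for 18 h. Optical density was read in a Bioscreen C every 24 h for 72 h against a 10% Tween 80 control.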

CCCCCC=O [HEXANAL]
inhibition of growth at 16.8 µg/mL (Listeria monocytogenes [1]): 14.4% | inhibition of growth at 16.8 µg/mL (Staphylococcus aureus [2]): 11.3% | inhibition of growth at 16.8 µg/mL (Vibrio parahaemolyticus [3]): 57.8% | inhibition of growth at 16.8 µg/mL (Escherichia coli [4]): 41.5% | inhibition of growth at 16.8 µg/mL (Salmonella typhimurium [5]): 39.1% | inhibition of growth at 16.8 µg/mL (Bacillus cereus [6]): 19.3%

CCCCC=O [PENTANAL]
inhibition of growth at 2.36 µg/mL (Listeria monocytogenes [7]): 0% | inhibition of growth at 2.36 µg/mL (Staphylococcus aureus [8]): 6.3% | inhibition of growth at 2.36 µg/mL (Vibrio parahaemolyticus [9]): 0% | inhibition of growth at 2.36 µg/mL (Escherichia coli [10]): 0% | inhibition of growth at 2.36 µg/mL (Bacillus cereus [11]): 11.3% | inhibition of growth at 2.36 µg/mL (Salmonella typhimurium [12]): 4.2%

CC/C=C/C=O [PENTENAL]
inhibition of growth at 1.84 µg/mL (Listeria monocytogenes [13]): 16.9% | inhibition of growth at 1.84 µg/mL (Vibrio parahaemolyticus [14]): 40.7% | inhibition of growth at 1.84 µg/mL (Escherichia coli [15]): 11% | inhibition of growth at 1.84 µg/mL (Salmonella typhimurium [16]): 39.6% | inhibition of growth at 1.84 µg/mL (Bacillus cereus [17]): 27.4% | inhibition of growth at 1.84 µg/mL (Staphylococcus aureus [18]): 12.2%

CCCO [PROPANOL]
inhibition of growth at 1.76 µg/mL (Listeria monocytogenes [19]): 0% | inhibition of growth at 1.76 µg/mL (Staphylococcus aureus [20]): 6.1% | inhibition of growth at 1.76 µg/mL (Vibrio parahaemolyticus [21]): 0% | inhibition of growth at 1.76 µg/mL (Escherichia coli [22]): 0% | inhibition of growth at 1.76 µg/mL (Salmonella typhimurium [23]): 2.6% | inhibition of growth at 1.76 µg/mL (Bacillus cereus [24]): 0%

Cc1ccccc1 [TOLUENE]
inhibition of growth at 1.96 µg/mL (Listeria monocytogenes [25]): 0% | inhibition of growth at 1.96 µg/mL (Staphylococcus aureus [26]): 1.8% | inhibition of growth at 1.96 µg/mL (Vibrio parahaemolyticus [27]): 1.6% | inhibition of growth at 1.96 µg/mL (Escherichia coli [28]): 0% | inhibition of growth at 1.96 µg/mL (Bacillus cereus [29]): 0%
